Bioassay records from PubChem BioAssay.
RBBP9 inh – inhibitors of human serine hydrolase RBBP9 | 220,000 compounds, 0.2% hits | AID 1515 | inhibition, % at 7.94 µM | recombinant RBBP9, FP-Rh probe fluorescence polarization;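 active = inhibition above the campaign mean of all tested compounds plus 3 SD, cut at about 14% in these data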;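 also: plate controls were DMSO wells with RBBP9 for no effect and wells lacking RBBP9 protein for full effect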
Target sequence (O75884 whole entry, looked up): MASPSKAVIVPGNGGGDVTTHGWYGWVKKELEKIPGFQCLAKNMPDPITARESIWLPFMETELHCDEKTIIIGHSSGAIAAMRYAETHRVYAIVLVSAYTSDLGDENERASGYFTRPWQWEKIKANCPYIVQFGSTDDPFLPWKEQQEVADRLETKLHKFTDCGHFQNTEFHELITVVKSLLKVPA
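Controls: DMSO-treated enzyme wells and wells lacking RBBP9 | Material: RBBP9 protein | Technique: Fluorescence polarization | Replication: Single well per compound, no replicates | Buffer or medium: Tris-NaCl-Pluronic buffer, pH 8.0 | Timing: 30 min compound preincubation, 45 min probe labeling, 25 °C | Read-out basis: Percent inhibition from mP, scaled between DMSO and no-protein wells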
ABCG2 inh – inhibitors of human ABCG2 transporter, ABCB1 counter-screen | inhibition, % at 6.6 µM | 190,000 compounds, 0.1% hits | AID 1325 | IgMXP3 cells, JC-1 efflux, flow cytometry | Q9UNQ0;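 active = inhibition above 80%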;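 also: 0% = DMSO and 100% = nicardipine control wells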
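Read-out basis: Efflux inhibition in percent versus controls | Test system: ABCG2 IgMXP3 and barcoded ABCB1 CCRF-Adr cell mix | Quantity: 3 million cells/mL in well | Schedule: 10 min at 25 °C | Control set: Nicardipine as high control, DMSO as low control | Reagent: JC-1 as fluorescent efflux pump substrate | Signal: Flow cytometry of retained JC-1 fluorescence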
ABCB1 block – inhibitors of human ABCB1 transporter, ABCG2 counter-screen. P08183. CCRF-Adr cells, JC-1 efflux, flow cytometry. inhibition, % at 6.6 µM. 190,000 compounds, 0.067% hits. AID 1326; in the data active = inhibition above about 40%;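 also: 0% = vehicle and 100% = reference inhibitor; higher value means more JC-1 retained so stronger ABCB1 efflux block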
EP2 mod – modulators of human EP2 prostaglandin E2 receptor. EP2-expressing cells, cAMP HTRF FRET, PGE2 co-stimulation. induction, % at 25 µM. 260,000 compounds, 0.83% hits;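 active = compounds whose cAMP rise, as percent of the full-agonist control response, exceeds 60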;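 also: rat C6 glioma line stably carrying human EP2 under a CMV promoter; the protocol text gives 20 µM as final concentration; 100% = response of wells given 1 µM PGE2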
Target sequence (P43116 whole entry, looked up): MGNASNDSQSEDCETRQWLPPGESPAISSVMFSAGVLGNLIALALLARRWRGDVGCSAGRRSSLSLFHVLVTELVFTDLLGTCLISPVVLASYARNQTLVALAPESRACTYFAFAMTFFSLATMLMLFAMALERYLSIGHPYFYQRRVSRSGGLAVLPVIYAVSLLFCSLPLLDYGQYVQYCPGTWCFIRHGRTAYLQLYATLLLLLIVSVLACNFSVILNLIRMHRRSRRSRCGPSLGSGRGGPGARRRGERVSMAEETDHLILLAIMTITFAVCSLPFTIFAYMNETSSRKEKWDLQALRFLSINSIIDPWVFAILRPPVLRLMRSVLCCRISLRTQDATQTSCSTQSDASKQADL
EP2 antag – blocks the human prostaglandin E2 receptor EP2. P43116. C6 glioma cells expressing human EP2, cAMP TR-FRET; cells stimulated with saturating PGE2. inhibition, % at 25 µM. 260,000 compounds, 0.52% hits;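 active = percent inhibition above 40 after rounding to a whole number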;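 also: rat C6 glioma host cells with rolipram phosphodiesterase inhibitor present; the protocol text gives 20 µM as final concentration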
EP2 cAMP induct – EP2 receptor cAMP induction, counter-screens negative; calls only at 20 µM (by protocol); C6 glioma EP2 cells, cAMP HTRF induction; plus low (about EC15) PGE2 agonist; AID 1080; shares compounds with EP2 mod; 1,300 compounds, 47% hits;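 active = cAMP induction above 50% in the main assay while under 30% in all four parallel counter assays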;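 also: rat C6 glioma cells stably expressing human EP2 receptor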
* marks the source's active call; other numbers are inactive results; i = inactive; · = no result shown; + = active, no number. The list is not random: actives were taken first. Their share in the collection is about 1.5%.

SMILES	RBBP9 inh	ABCG2 inh	ABCB1 block	EP2 mod	EP2 antag	EP2 cAMP induct
O=C(c1cc2sccc2n1Cc1ccccc1)N1CCCc2ccccc21	0	3	1	69*	4	+
O=C(OCC(=O)N1N=C(c2ccc(Cl)cc2)CC1c1ccco1)c1ccco1 (configuration not stated)	4	2	0	69*	6	i
CC1CN(c2nc3ccccc3cc2-c2ccccc2)CC(C)O1 (configuration not stated)	-7	-1	-1	67*	5	+
Cc1nn(C)cc1S(=O)(=O)NC1CCN(Cc2ccccc2)C1 (configuration not stated)	·	·	·	-20	4	·
O=C1C(=O)c2ncccc2-c2cccnc21	·	·	·	33	16	·
COc1ccc(CN2C(=O)CN=C2Nc2cc(C)ccc2C)cc1	1	3	1	70*	10	i
Cc1ccc(N/C(C(Cl)=C(Cl)Cl)=C(/Cl)[N+](=O)[O-])c(C)c1	-3	0	0	73*	10	+
O=C(Nc1ccccc1C(F)(F)F)N1CCC(c2ncncc2-c2ccncc2)CC1	·	·	·	-20	·	·
C=CCC(=O)OCCCCCCOc1ccc(C(=O)O)cc1	4	1	0	67*	7	i
c1ccc(CCc2cccnc2)nc1	·	·	·	74*	12	i
CCOC(=O)c1c(NC(=S)Nc2ccccc2)sc(C)c1C	-2	2	1	22	9	·
COC(=O)c1cc2sccc2n1CC(=O)N1CCCc2ccccc21	-6	-4	-5	30	5	·
Brc1ccc(C2Nc3cccc4cccc(c34)N2)o1	-3	-2	-1	-42	5	·
CCC(C)(C)n1nnnc1C(c1ccccc1OC)N1CCc2ccccc2C1 (configuration not stated)	·	·	·	35	20	·
CCn1c(COc2ccc(Cl)cc2)nnc1SCC(=O)Nc1ccc2c(c1)OCO2	0	17	1	65*	9	i
O=c1[nH]c(SCc2cccc(Cl)c2)nc2c1CCCC2	-7	1	0	66*	9	i
Cc1ccc(-n2c(=S)[nH]c3c(oc4ccccc43)c2=O)cc1	-8	-5	-1	74*	14	i
CCOc1ccc(Cl)cc1S(=O)(=O)n1cnc2cc(C)c(C)cc21	-8	2	1	70*	5	+
C=CCn1c(SCC(=O)c2cccs2)nc2sc(C)c(C)c2c1=O	-7	4	1	-93	6	·
Cc1ccccc1-n1c(=O)[nH]c(=O)c2c(N)c(C(=O)c3ccc(Cl)cc3)sc21	-6	17	1	66*	3	i
CCc1ccccc1NC1c2ccccc2C(=O)N1c1cc(C)ccn1 (configuration not stated)	-3	2	1	81*	9	i
COC(=O)c1c(NC(=O)C2CC2)sc2c1CCCC2	-2	5	0	59	4	i
O=c1[nH]c2cc3c(cc2cc1CN(CCO)C(=S)NC1CCCCC1)OCO3	·	·	·	13	11	·
CCCn1c(=O)c(C(=O)NCCO)c(O)c2ccccc21	·	·	·	25	14	·
Cc1ccccc1CN(C)CC(=O)Nc1ccccc1Oc1ccccc1	-8	6	1	68*	4	+
SMILES	RBBP9 inh	ABCG2 inh	ABCB1 block	EP2 mod	EP2 antag	EP2 cAMP induct
Cc1cccc(Cn2c(=O)n(Cc3ccco3)c(=O)c3ccccc32)c1	-3	8	2	76*	13	i
CCOc1ccccc1NC(=O)c1ccccc1-c1nc(-c2ccccc2)no1	12	6	1	66*	8	i
C=CCSc1nc2ccccc2c(=O)n1Cc1ccco1	·	·	·	70*	6	i
CCCCCc1nc2c(=O)n(C)c3ccccc3c2o1	-6	5	1	23	3	·
O=C(CSc1nc2ccccc2c(=O)n1Cc1ccco1)NCc1ccco1	-5	50	2	21	3	·
CCOc1ccc(C2C(C#N)=C(C)NC3=C2C(=O)c2ccccc23)cc1 (configuration not stated)	0	3	1	7	6	·
COCCNC(=S)N(Cc1ccccc1)Cc1cc2c(C)ccc(C)c2[nH]c1=O	·	·	·	-23	16	·
CCNC(=S)N(CCCN(CC)CC)Cc1cc2c(C)cc(C)cc2[nH]c1=O	·	·	·	-65	6	·
Cc1cccc2cc(CN(Cc3cccs3)C3(c4nnnn4C4CCCC4)CCCC3)c(=O)[nH]c12	-9	9	16	66*	13	i
C/C(=N\NC(=O)NC1CCCCC1)C1CCCCC1	-2	3	-1	71*	10	i
O=C1CCCC2=C1C(c1cc(Br)ccc1O)Nc1ccc3ccccc3c12 (configuration not stated)	·	·	·	-12	9	·
COc1cc(OC)cc(C(=O)/C=C2\Sc3ccccc3N2C)c1	-6	15	2	-35	7	·
CC1CCc2nc(NC(=O)CN3CCOCC3)sc2C1 (configuration not stated)	-4	-1	0	8	6	·
CCC(c1nnnn1Cc1ccco1)N(Cc1cc2cc(C)cc(C)c2[nH]c1=O)CC1CCCO1 (configuration not stated)	-5	2	1	82*	13	i
Cc1cccc2cc(CN(CCO)C(=O)Nc3ccc(Cl)cc3)c(=O)[nH]c12	·	·	·	-68	12	·
O=C(N=c1ccn(-c2nc3ccccc3nc2NS(=O)(=O)c2ccc(Cl)cc2)cc1)c1ccccc1Cl	0	·	·	14	10	·
CCOC(=O)c1ccccc1NC(=O)C(C)Oc1ccccc1 (configuration not stated)	2	4	1	54	14	+
COc1ccc(C(=O)Nc2cccc(-c3nn4c(C)nnc4s3)c2)cc1OC	·	·	·	-48	8	·
CCOc1ccc(-c2nn3c(-c4ccccc4)nnc3s2)cc1	-4	4	0	65*	11	+
CCc1c(C)nc2ccc(Br)cc2c1SCCC#N	-4	2	1	65*	12	i
COc1ccc(-c2nc(NC(C)=O)sc2-c2ccccc2)cc1	-2	7	0	62*	10	i
CC(=O)n1cc(Nc2ccc([N+](=O)[O-])cc2)c2ccccc21	-2	12	1	-54	-1	·
Cc1ccc(NC(=S)N(Cc2ccco2)C(C)c2cccs2)c(Cl)c1 (configuration not stated)	-1	5	1	36	4	·
NS(=O)(=O)c1ccc(NCc2cnc3ccccc3c2)cc1	·	·	·	8	7	·
CC(C)Cc1nc2oc3c(Cl)ncnc3c2c2c1CCCC2	-1	·	·	46	7	·
O=C(C1CCC1)N1CCC(Cn2nc(-c3ccccc3)ccc2=O)CC1	·	·	·	-31	·	·
Nc1ccc(SC(F)(F)F)cc1C(=O)c1ccccc1	-4	0	0	69*	·	i
